# Shown are actives, neighbours in structure and some others; about 1.5% of the full set was active somewhere.
# APJ agonist – agonists of human apelin receptor APJ, primary screen, CHO-K1 cells, PathHunter beta-arrestin, luminescence; P35414; activation, % at 20 µM; actives 0.11% (n = 330,000); AID 2520, 2010; 0% DMSO wells, 100% apelin;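 active = activation more than six SD over the plate average, tested at 20 µM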;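 also: 0% = DMSO alone and 100% = apelin-13 at 10 nM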
# Target sequence (P35414 whole entry, looked up): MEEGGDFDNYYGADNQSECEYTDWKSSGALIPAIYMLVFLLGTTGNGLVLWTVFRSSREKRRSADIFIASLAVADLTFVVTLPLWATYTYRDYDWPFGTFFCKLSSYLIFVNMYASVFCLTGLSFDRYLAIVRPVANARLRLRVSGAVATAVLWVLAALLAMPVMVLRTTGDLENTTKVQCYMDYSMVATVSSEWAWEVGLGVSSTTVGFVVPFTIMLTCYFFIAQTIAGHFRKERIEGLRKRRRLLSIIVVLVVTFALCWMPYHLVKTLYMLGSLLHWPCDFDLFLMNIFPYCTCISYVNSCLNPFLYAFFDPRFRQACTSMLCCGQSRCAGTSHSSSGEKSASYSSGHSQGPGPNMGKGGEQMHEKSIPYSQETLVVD
#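 Assay system: CHO-K1 cells stably expressing ProLink-tagged human APJ and arrestin–beta-gal acceptor. Compound dosing: 20 µM single point, 1% DMSO. Times: 16-18 h seeding, 90 min dark compound exposure, 60 min detection. Detection: beta-gal luminescence. Evaluation: APJ–arrestin association signal. Controls: negative DMSO alone, positive Apelin-13 at 10 nM.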
# CCR6 antag – CCR6 receptor antagonists, primary screen, cell-based, CHO-K1, luminescence, beta-arrestin, uHTS | actives 0.49% (n = 340,000) | C-C chemokine receptor type 6 (Homo sapiens), P51684 | CHO-K1 CCR6 PathHunter beta-arrestin, CCL20-stimulated | AID 493098, 2011 | inhibition, % at 20 µM;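 active = compounds whose inhibition of the agonist-driven luminescence signal at 20 µM reaches about 50%, limit read from the data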;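 also: cells stimulated with CCL20 at 14 nM final; plate controls were DMSO with CCL20 for no effect and DMSO without agonist for full effect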
# EBI2 antag – EBI2 receptor antagonists, beta-arrestin recruitment, primary screen, cell-based, luminescence, 7a,25-OHC stimulation, uHTS; G-protein coupled receptor 183 (Homo sapiens), P32249; 7a,25-OHC stimulated; inhibition, % at 5 µM; actives 0.81% (n = 360,000); AID 651636, 2012; in the data active = inhibition above about 38%;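 also: enzyme fragment complementation signal reports receptor beta-arrestin coupling in cells; 0% = agonist plus DMSO wells and 100% = wells without agonist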
# APJ antagonist – antagonists of human apelin receptor APJ, primary screen, CHO-K1 cells, beta-arrestin complementation, luminescence; P35414; AID 2521, 2010; inhibition, % at 20 µM; actives 0.32% (n = 330,000);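 active = inhibition above about 40% at 20 µM, limit read from the data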;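 also: cells challenged with 10 nM apelin-13 agonist together with compound; plate controls were apelin-13 plus DMSO wells for no effect and DMSO wells lacking apelin-13 for full effect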
# CXCR6 inh – CXCR6 receptor inhibitors, primary screen, cell-based, beta-arrestin, luminescence, CHO-K1 PathHunter, 1536-well. C-X-C chemokine receptor type 6 (Homo sapiens), O00574. inhibition, % at 20 µM. actives 0.36% (n = 360,000); in the data active = inhibition above about 34%, passing the limit was not always enough;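 also: antagonist mode with CXCL16 agonist at 10 nM final; 0% = 10 nM CXCL16 with DMSO and 100% = unstimulated wells without agonist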
# CXCR6 confirm – CXCR6 receptor antagonists, confirmation, cell-based, single concentration, beta-arrestin, luminescence | shares compounds with CXCR6 inh | CHO-K1 CXCR6 PathHunter beta-arrestin | inhibition, % at 20 µM | actives 65% (n = 700) | AID 602409, 2012;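 active = mean inhibition over four retests above 40%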;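 also: receptor stimulated with 10 nM CXCL16 agonist; beta-galactosidase fragment complementation upon beta-arrestin recruitment to receptor; plate controls were CXCL16 plus DMSO for no effect and DMSO without CXCL16 for full effect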
# Active calls of the source: *; · = no result given.
SMILES,APJ agonist,CCR6 antag,EBI2 antag,APJ antagonist,CXCR6 inh,CXCR6 confirm
COc1cc(C(O)c2nc(/C=C/c3ccc(C(F)(F)F)cc3)cs2)ccc1F (centres undefined),·,·,-10,·,-10,·
COc1cccc(/C=C2/CCC(CN(C)C)C2=O)c1 (centres undefined),·,92*,23,·,71*,54*
CCOc1ccccc1NC(=O)c1nc(S(=O)(=O)Cc2ccccc2)ncc1Cl,-9,51*,46*,18,56*,53*
C[C@@H](NC(=O)c1nc[nH]c1C(=O)N[C@H](C)c1ccccc1)c1ccccc1,-3,13,9,6,10,·
CCCOc1ccc(C(=O)NNC(=S)NC(=O)c2ccccc2)cc1,-3,65*,0,36,47*,33
COc1cc(/C=C/C(=O)O)ccc1O,-2,8,-5,4,-5,·
Cc1cc(C)c(C(=O)COC(=O)c2c(C)noc2C)cc1C,-6,21,8,-2,7,·
CC1=C(C(=O)Nc2ccccc2C(=O)NC2CCCCC2)SCCO1,3,-2,-14,13,1,·
CN(CC(=O)Nc1cc(S(=O)(=O)N2CCCC2)ccc1Cl)Cc1cccs1,-5,32,9,-5,29*,52*
Cc1cc2nc(N3C(=O)CNC3=S)sc2cc1C,-3,·,-8,22,50*,61*
O=C(C=Cc1ccccn1)c1ccccc1O,·,74*,-10,·,57*,60*
N#Cc1ccccc1NC(=O)COC(=O)/C=C/c1ccc(S(=O)(=O)N2CCOCC2)cc1,-3,2,13,0,2,·
CN(C)C(=O)CSc1nc2ccc(C(=O)c3ccccc3)cc2[nH]1,-4,9,-6,-5,2,·
CN(c1ccccc1)c1ccc(/C=C/[N+](=O)[O-])cc1,·,·,7,·,71*,63*
N#Cc1c(SCC(N)=O)nsc1SCc1ccccc1Cl,-4,18,-8,1,83*,0
Oc1ccc(Cl)c2cccnc12,·,66*,17,·,43*,60*
O=C(NC(=S)N1CCN(c2c(Cl)cccc2[N+](=O)[O-])CC1)c1cccs1,-3,45,13,7,38*,35
CCc1ccc(S(=O)(=O)/N=C2\C=CC(=O)c3ccccc32)cc1,5,·,·,-33,·,·
O=C(/C=C/c1ccco1)N1CCN(c2ccccc2)CC1,-1,9,2,13,2,·
CCn1nc(NC(C)=O)c2cc3ccc(C)cc3nc21,0,-5,2,3,44*,6
Cc1ccc(-n2nnnc2CCl)cc1,·,-5,-5,·,-2,·
CCOC(=O)c1cc([N+](=O)[O-])c([N+](=O)[O-])cc1NC(C)=O,·,·,12,·,67*,64*
CCC(CC)c1nnc(NC(=O)CSCC(=O)Nc2cc(C)on2)s1,1,-3,-9,-47,-1,·
CCOC(=O)c1c(C)oc2c1c(C=NCc1ccccn1)c(O)c1ccccc12,·,77*,42,·,98*,64*
O=C(NCc1ccc(F)cc1)C1CCN(S(=O)(=O)c2cccnc2)CC1,1,13,11,4,-7,·
SMILES,APJ agonist,CCR6 antag,EBI2 antag,APJ antagonist,CXCR6 inh,CXCR6 confirm
COc1ccc(C2CC(c3cccs3)=NN2C(=O)CSc2nc(=O)n3ccc(C)cc3n2)cc1 (centres undefined),2,6,3,16,11,·
CCOC(=O)CS(=O)(=O)c1nc(-c2ccccc2)cc(C(F)(F)F)n1,-4,23,20,30,51*,44*
O=C(Cc1ccccc1)OCC(=O)c1cccc([N+](=O)[O-])c1,-8,34,10,-7,25,·
CCNC(=S)N/N=C(\C)c1ccc(Cl)s1,-5,32,3,30,41*,26
Oc1ccc(COCc2ccccc2)c2cccnc12,0,11,7,-6,5,·
C[C@@H](NC(=O)c1[nH]cnc1C(=O)Nc1ccccc1F)c1ccccc1,·,·,-28,·,42*,26
C=CCc1c(C)nc(N2CCSCC2)[nH]c1=O,4,5,-3,11,-5,·
CCN(CC(=O)NC(C)(C)C)Cc1nc2c(Br)cc(Br)cc2c(=O)[nH]1,-5,·,7,-12,54*,56*
O=C(N/N=C/c1ccc(-c2ccccc2[N+](=O)[O-])o1)c1cncc(Br)c1,4,23,-1,-22,6,·
O=C1CC(NS(=O)(=O)c2cc(F)ccc2F)CN1c1ccc2c(c1)OCCO2 (centres undefined),1,7,5,-49,7,·
C/C(CCC(C)C)=N\NC(=S)NCc1ccccc1,-4,40,17,38,40*,30
CCOC(=O)Cc1c(C)nc2c(-c3cccc(Br)c3)c[nH]n2c1=O,-2,19,5,19,36*,12
CCCCCc1ccc(-c2cn(Cc3ccc(C(=O)c4ccccc4)cc3)nn2)cc1,0,-3,-10,-5,-4,·
N#CC(C#N)=C1C=CC=CN1/C(=C\c1ccccc1Cl)C(=O)c1ccccc1,·,116*,22,·,93*,82*
COc1ccc(S(=O)(=O)N2CCN(CC(=O)Nc3sccc3C(N)=O)CC2)cc1OC,-2,14,0,-5,-6,·
C=C1C(=O)OC2C1CCC(C)=C1C(=O)C3OC3(C)C12 (centres undefined),·,48,52*,·,47*,59*
CC(=O)Nc1ccc(NC(=O)CSc2ccc([N+](=O)[O-])cn2)cc1,1,-4,-6,-34,-2,·
CC1C(=O)N(Cc2cn(Cc3ccco3)nn2)CCS(=O)(=O)N1Cc1ccc(-c2ccc(Cl)c(Cl)c2)cc1 (centres undefined),·,·,11,·,67*,-16
O=C(C(c1ccccc1)N1CCOCC1)N1CCOCC1 (centres undefined),1,14,-3,10,-10,·
CCC(=O)OCCNc1cc(Sc2nc3ccccc3[nH]2)c2nonc2c1[N+](=O)[O-],·,117*,33,·,102*,106*
O=[N+]([O-])c1c(NCCCO)cc(Sc2ccc(Cl)cc2)c2nonc12,·,98*,33,·,77*,96*
CCNC1=C(Cl)C(=O)c2ccccc2C1=O,-1,-11,0,-27,7,·
O=C(NNC(=O)c1cc(-c2ccccc2)nn1-c1ccccc1)c1ccccc1,-5,·,16,-10,46*,41*
